Data as given in ChEMBL document CHEMBL5058577, “EUbOPEN Chemogenomics Library 2 (Multiplex)” (2022).

Tested on: Fibroblast
Test: Multiplex assay against human fibroblast
Format: toxicity, cell-based
Outline: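 At seeding, live cells were stained with Hoechst33342, BioTracker Green Microtubule Cytoskeleton Dye, MitoTracker Red and Annexin V Alexa Fluor 680. After compound addition they were imaged on a CQ1 microscope at 37°C and 5% CO2, and CellPathfinder machine-learning gating sorted them into Hoechst high-intensity objects or normal cells, with normal cells further split into healthy, pyknosed or fragmented nuclei and pyknosed cells into mitotic or apoptotic. Tubulin, mitochondrial-mass and membrane-permeability phenotypes are given as per cents of cells with healthy nuclei.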

[1] = 12 h, 1 µM, compound concentration 1 uM, replicate 1
[2] = 12 h, 1 µM, compound concentration 1 uM, replicate 2
[3] = 12 h, 10 µM, compound concentration 10 uM, replicate 1
[4] = 12 h, 10 µM, compound concentration 10 uM, replicate 2
[5] = 24 h, 1 µM, compound concentration 1 uM, replicate 1
[6] = 24 h, 1 µM, compound concentration 1 uM, replicate 2
[7] = 24 h, 10 µM, compound concentration 10 uM, replicate 1
[8] = 24 h, 10 µM, compound concentration 10 uM, replicate 2
[9] = 48 h, 1 µM, compound concentration 1 uM, replicate 1
[10] = 48 h, 1 µM, compound concentration 1 uM, replicate 2
[11] = 48 h, 10 µM, compound concentration 10 uM, replicate 1
[12] = 48 h, 10 µM, compound concentration 10 uM, replicate 2

Cc1nc2ccc(Oc3ccc(F)cc3)cc2c(=O)n1C[C@H]1CCCN(C(C)C)C1.Cl
Population Apoptotic (%) [1]: 34%
Population Fragmented Nuclei (%) [1]: 19%
Population Healthy Nuclei (%) [1]: 67%
Population Hoechst High Intensity Objects (%) [1]: 5%
Population Membrane Permeable-Phenotype (%) [1]: 1%
Population Mitochondria Different-Phenotype (%) [1]: 4%
Population Mitotic Cells (%) [1]: 65%
Population Normal (%) [1]: 94%
Population Pyknosed Nuclei (%) [1]: 13%
Population Tubulin-Different-Phenotype (%) [1]: 31%
Total Cell Count [1]: 184
Population Apoptotic (%) [2]: 44%
Population Fragmented Nuclei (%) [2]: 24%
Population Healthy Nuclei (%) [2]: 47%
Population Hoechst High Intensity Objects (%) [2]: 9%
Population Membrane Permeable-Phenotype (%) [2]: 21%
Population Mitochondria Different-Phenotype (%) [2]: 8%
Population Mitotic Cells (%) [2]: 55%
Population Normal (%) [2]: 90%
Population Pyknosed Nuclei (%) [2]: 29%
Population Tubulin-Different-Phenotype (%) [2]: 70%
Total Cell Count [2]: 111
Population Apoptotic (%) [3]: 53%
Population Fragmented Nuclei (%) [3]: 19%
Population Healthy Nuclei (%) [3]: 61%
Population Hoechst High Intensity Objects (%) [3]: 4%
Population Membrane Permeable-Phenotype (%) [3]: 1%
Population Mitochondria Different-Phenotype (%) [3]: 22%
Population Mitotic Cells (%) [3]: 46%
Population Normal (%) [3]: 95%
Population Pyknosed Nuclei (%) [3]: 19%
Population Tubulin-Different-Phenotype (%) [3]: 88%
Total Cell Count [3]: 241
Population Apoptotic (%) [4]: 61%
Population Fragmented Nuclei (%) [4]: 36%
Population Healthy Nuclei (%) [4]: 44%
Population Hoechst High Intensity Objects (%) [4]: 3%
Population Membrane Permeable-Phenotype (%) [4]: 5%
Population Mitochondria Different-Phenotype (%) [4]: 25%
Population Mitotic Cells (%) [4]: 38%
Population Normal (%) [4]: 96%
Population Tubulin-Different-Phenotype (%) [4]: 80%
Total Cell Count [4]: 205
Population Apoptotic (%) [5]: 66%
Population Fragmented Nuclei (%) [5]: 17%
Population Healthy Nuclei (%) [5]: 68%
Population Hoechst High Intensity Objects (%) [5]: 3%
Population Membrane Permeable-Phenotype (%) [5]: 1%
Population Mitochondria Different-Phenotype (%) [5]: 6%
Population Mitotic Cells (%) [5]: 33%
Population Normal (%) [5]: 96%
Population Pyknosed Nuclei (%) [5]: 13%
Population Tubulin-Different-Phenotype (%) [5]: 30%
Total Cell Count [5]: 186
Population Apoptotic (%) [6]: 38%
Population Fragmented Nuclei (%) [6]: 29%
Population Healthy Nuclei (%) [6]: 50%
Population Hoechst High Intensity Objects (%) [6]: 7%
Population Membrane Permeable-Phenotype (%) [6]: 19%
Population Mitochondria Different-Phenotype (%) [6]: 17%
Population Mitotic Cells (%) [6]: 61%
Population Normal (%) [6]: 92%
Population Pyknosed Nuclei (%) [6]: 20%
Population Tubulin-Different-Phenotype (%) [6]: 73%
Total Cell Count [6]: 112
Population Apoptotic (%) [7]: 67%
Population Fragmented Nuclei (%) [7]: 27%
Population Healthy Nuclei (%) [7]: 58%
Population Hoechst High Intensity Objects (%) [7]: 3%
Population Membrane Permeable-Phenotype (%) [7]: 0%
Population Mitochondria Different-Phenotype (%) [7]: 27%
Population Mitotic Cells (%) [7]: 32%
Population Normal (%) [7]: 96%
Population Pyknosed Nuclei (%) [7]: 13%
Population Tubulin-Different-Phenotype (%) [7]: 84%
Total Cell Count [7]: 290
Population Apoptotic (%) [8]: 54%
Population Fragmented Nuclei (%) [8]: 30%
Population Healthy Nuclei (%) [8]: 52%
Population Hoechst High Intensity Objects (%) [8]: 6%
Population Membrane Permeable-Phenotype (%) [8]: 1%
Population Mitochondria Different-Phenotype (%) [8]: 29%
Population Mitotic Cells (%) [8]: 45%
Population Normal (%) [8]: 93%
Population Pyknosed Nuclei (%) [8]: 17%
Population Tubulin-Different-Phenotype (%) [8]: 87%
Total Cell Count [8]: 187
Population Apoptotic (%) [9]: 66%
Population Fragmented Nuclei (%) [9]: 25%
Population Healthy Nuclei (%) [9]: 66%
Population Hoechst High Intensity Objects (%) [9]: 3%
Population Membrane Permeable-Phenotype (%) [9]: 0%
Population Mitochondria Different-Phenotype (%) [9]: 2%
Population Mitotic Cells (%) [9]: 33%
Population Normal (%) [9]: 96%
Population Pyknosed Nuclei (%) [9]: 8%
Population Tubulin-Different-Phenotype (%) [9]: 33%
Total Cell Count [9]: 184
Population Apoptotic (%) [10]: 42%
Population Fragmented Nuclei (%) [10]: 36%
Population Healthy Nuclei (%) [10]: 44%
Population Hoechst High Intensity Objects (%) [10]: 5%
Population Membrane Permeable-Phenotype (%) [10]: 6%
Population Mitochondria Different-Phenotype (%) [10]: 13%
Population Mitotic Cells (%) [10]: 57%
Population Normal (%) [10]: 94%
Population Pyknosed Nuclei (%) [10]: 19%
Population Tubulin-Different-Phenotype (%) [10]: 68%
Total Cell Count [10]: 105
Population Apoptotic (%) [11]: 66%
Population Fragmented Nuclei (%) [11]: 23%
Population Healthy Nuclei (%) [11]: 65%
Population Hoechst High Intensity Objects (%) [11]: 9%
Population Membrane Permeable-Phenotype (%) [11]: 0%
Population Mitochondria Different-Phenotype (%) [11]: 20%
Population Mitotic Cells (%) [11]: 33%
Population Normal (%) [11]: 90%
Population Pyknosed Nuclei (%) [11]: 10%
Population Tubulin-Different-Phenotype (%) [11]: 85%
Total Cell Count [11]: 290
Population Apoptotic (%) [12]: 68%
Population Fragmented Nuclei (%) [12]: 33%
Population Healthy Nuclei (%) [12]: 53%
Population Hoechst High Intensity Objects (%) [12]: 3%
Population Membrane Permeable-Phenotype (%) [12]: 2%
Population Mitochondria Different-Phenotype (%) [12]: 19%
Population Mitotic Cells (%) [12]: 32%
Population Normal (%) [12]: 96%
Population Pyknosed Nuclei (%) [12]: 12%
Total Cell Count [12]: 201
